Measured values from ChEMBL document CHEMBL1129041, “Design of orally active dual inhibitors of neutral endopeptidase and angiotensin-converting enzyme with long duration of action” (J Med Chem, 1996).

Molecular target: T1, Neprilysin (Mus musculus) (UniProt Q61391)
T1 sequence (whole entry): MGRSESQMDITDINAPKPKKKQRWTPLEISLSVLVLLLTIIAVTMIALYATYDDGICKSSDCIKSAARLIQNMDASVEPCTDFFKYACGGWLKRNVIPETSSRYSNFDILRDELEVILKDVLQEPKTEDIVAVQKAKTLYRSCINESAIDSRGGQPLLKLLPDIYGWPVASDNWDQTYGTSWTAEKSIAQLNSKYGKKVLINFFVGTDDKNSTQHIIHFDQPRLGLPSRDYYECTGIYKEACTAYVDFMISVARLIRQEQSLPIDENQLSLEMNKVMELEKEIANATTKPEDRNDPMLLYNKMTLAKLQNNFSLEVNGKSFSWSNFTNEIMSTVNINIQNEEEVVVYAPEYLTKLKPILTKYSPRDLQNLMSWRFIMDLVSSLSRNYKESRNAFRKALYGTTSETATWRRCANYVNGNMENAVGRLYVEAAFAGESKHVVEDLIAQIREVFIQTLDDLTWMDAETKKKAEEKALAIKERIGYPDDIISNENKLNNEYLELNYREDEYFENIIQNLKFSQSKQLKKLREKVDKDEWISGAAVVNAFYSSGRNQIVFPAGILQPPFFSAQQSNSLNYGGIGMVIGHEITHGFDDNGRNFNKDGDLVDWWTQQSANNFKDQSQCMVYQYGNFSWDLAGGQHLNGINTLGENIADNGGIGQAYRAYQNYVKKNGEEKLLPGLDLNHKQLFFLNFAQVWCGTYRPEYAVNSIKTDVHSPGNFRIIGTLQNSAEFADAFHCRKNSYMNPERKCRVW
Test: In vivo percent inhibition activity against kidney Neutral endopeptidase 2 hr after oral administration of a dose of 2.6 x 10e-5 mol/kg
Type: organism-based
Method in brief: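 Mice given a single oral dose in 10% ethanol/10% cremophor/80% water; kidneys taken 2 h later and homogenized at 4 °C in 50 mM Tris-HCl pH 7.4. Membrane fraction (100000g) preincubated 5 min at 25 °C with bestatin and captopril, then incubated 10 min with [3H]-D-Ala2-Leu-enkephalin (2 × 10^-8 M). [3H]Tyr-D-Ala-Gly counted; blanks contained 10^-5 M retrothiorphan.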

Cc1ccccc1C1CC[C@@H](C(=O)O)N1C(=O)CNC(=O)[C@@H](S)Cc1ccc(O)cc1 (single isomer, unassigned)
inhibition: 44%
